Measurements collected from several papers.
pIC50: −log10 of the molar value.
Effect on: cell growth or viability

| SMILES | cell line | test | setting | quantity | value |
| --- | --- | --- | --- | --- | --- |
| COc1cc2c(Nc3ccc(Br)cc3F)ncnc2cc1OCC1CCN(C)CC1 | BT-474 | ATP luminescence | 72 h | GI50 | 5910 nM |
| COc1ccc(-c2ccc(-c3ccc(C(=N)N)nc3)s2)cc1Cl | SK-MEL-5 | SRB |  | GI50 | 1820 nM |
| CC[C@]1(O)C[C@H]2CN(CCc3c([nH]c4ccccc34)[C@@](C(=O)OC)(c3cc4c(cc3OC)N(C=O)[C@H]3[C@@](O)(C(=O)OC)[C@H](OC(C)=O)[C@]5(CC)C=CCN6CC[C@]43[C@@H]65)C2)C1 | MB002 |  | 7 days | pIC50 | 7.95 |
| CC(C)C[C@H](NC(=O)[C@H](Cc1ccccc1)NC(=O)c1cnccn1)B(O)O | NCI-H1563 | ATP luminescence |  | pIC50 | 7.66 |
| CCCCCCCCCC(=O)N[C@@H](Cc1c[nH]c2ccccc12)C(=O)N[C@H](CC(N)=O)C(=O)N[C@@H](CC(=O)O)C(=O)N[C@@H]1C(=O)NCC(=O)N[C@@H](CCCN)C(=O)N[C@@H](CC(=O)O)C(=O)N[C@H](C)C(=O)N[C@@H](CC(=O)O)C(=O)NCC(=O)N[C@H](CO)C(=O)N[C@@H]([C@H](C)CC(=O)O)C(=O)N[C@@H](CC(=O)c2ccccc2N)C(=O)O[C@@H]1C | KB 3-1 | WST-1 |  | Kb | > 64000 nM |
| CC(=O)Nc1cccc(-n2c(=O)n(C3CC3)c(=O)c3c(Nc4ccc(I)cc4F)n(C)c(=O)c(C)c32)c1 | Calu-6 | resazurin | 0.1 µM, 72 h | viability | 62.6% |
| CCOc1cc(C(C)(C)C)ccc1C1=N[C@@](C)(c2ccc(Cl)cc2)[C@@](C)(c2ccc(Cl)cc2)N1C(=O)N1CCN(CCCS(C)(=O)=O)CC1 | MB002 |  | 7 days | pIC50 | 7.00 |
| COc1cc(Nc2nccc(-c3cnn4nc(OC)ccc34)n2)cc(C(F)(F)F)c1 | SK-ES1 | ATP luminescence |  | pIC50 | 6.72 |
| C[C@H]1Oc2cc(cnc2N)-c2c(nn(C)c2C#N)CN(C)C(=O)c2ccc(F)cc21 | HD-MB03 |  | 7 days | pIC50 | < 5.00 |
| CC(=O)c1c(C)c2cnc(Nc3ccc(N4CCNCC4)cn3)nc2n(C2CCCC2)c1=O | BT-474 | resazurin |  | GI50 | 200 nM |
| CC(=O)c1c(C)c2cnc(Nc3ccc(N4CCNCC4)cn3)nc2n(C2CCCC2)c1=O | MB002 |  | 7 days | pIC50 | 7.97 |
| CC(=NN=c1[nH]c(C)cs1)c1c(O)c2ccccc2oc1=O | human Skin fibroblast | MTT | 48 h | pIC50 | < 4.00 |
